# Reference: ChEMBL document CHEMBL5058577, “EUbOPEN Chemogenomics Library 2 (Multiplex)” (2022)
# System: HEK-293T
# Assay: Multiplex assay against HEK293T
# Format: toxicity, cell-based
# Settings: human
# In short: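 Per cents of healthy-nucleus cells form the tubulin, mitochondrial-mass and membrane-permeability phenotype values. Live cells were stained at seeding with Hoechst33342, BioTracker Green Microtubule Cytoskeleton Dye, MitoTracker Red and Annexin V Alexa Fluor 680. After compound addition they were imaged on a CQ1 microscope at 37°C and 5% CO2, and CellPathfinder machine-learning gating split them into Hoechst high-intensity objects or normal cells, normal cells into healthy, pyknosed or fragmented nuclei, and pyknosed cells into mitotic or apoptotic.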
# [1] = 12 h, 1 µM, compound concentration 1 uM, replicate 1
# [2] = 12 h, 1 µM, compound concentration 1 uM, replicate 2
# [3] = 12 h, 10 µM, compound concentration 10 uM, replicate 1
# [4] = 12 h, 10 µM, compound concentration 10 uM, replicate 2
# [5] = 24 h, 1 µM, compound concentration 1 uM, replicate 1
# [6] = 24 h, 1 µM, compound concentration 1 uM, replicate 2
# [7] = 24 h, 10 µM, compound concentration 10 uM, replicate 1
# [8] = 24 h, 10 µM, compound concentration 10 uM, replicate 2
# [9] = 48 h, 1 µM, compound concentration 1 uM, replicate 1
# [10] = 48 h, 1 µM, compound concentration 1 uM, replicate 2
# [11] = 48 h, 10 µM, compound concentration 10 uM, replicate 1
# [12] = 48 h, 10 µM, compound concentration 10 uM, replicate 2
compound,measurement,setting,value
COc1cc(C(=O)N2CC[C@@H](O)[C@@H](N)C2)cc2nc(-c3cc4ccccc4n3CC3CC3)n(C)c12.Cl,Population Apoptotic (%),[1],48%
same,Population Fragmented Nuclei (%),[1],6%
same,Population Healthy Nuclei (%),[1],79%
same,Population Hoechst High Intensity Objects (%),[1],10%
same,Population Membrane Permeable-Phenotype (%),[1],0%
same,Population Mitochondria Different-Phenotype (%),[1],56%
same,Population Mitotic Cells (%),[1],51%
same,Population Normal (%),[1],89%
same,Population Pyknosed Nuclei (%),[1],13%
same,Population Tubulin-Different-Phenotype (%),[1],52%
same,Total Cell Count,[1],398
same,Population Apoptotic (%),[2],70%
same,Population Fragmented Nuclei (%),[2],2%
same,Population Healthy Nuclei (%),[2],77%
same,Population Hoechst High Intensity Objects (%),[2],15%
same,Population Mitochondria Different-Phenotype (%),[2],71%
same,Population Mitotic Cells (%),[2],29%
same,Population Normal (%),[2],84%
same,Population Pyknosed Nuclei (%),[2],20%
same,Population Tubulin-Different-Phenotype (%),[2],37%
same,Total Cell Count,[2],281
same,Population Apoptotic (%),[3],71%
same,Population Fragmented Nuclei (%),[3],5%
same,Population Healthy Nuclei (%),[3],66%
same,Population Hoechst High Intensity Objects (%),[3],21%
same,Population Membrane Permeable-Phenotype (%),[3],0%
same,Population Mitochondria Different-Phenotype (%),[3],90%
same,Population Mitotic Cells (%),[3],28%
same,Population Normal (%),[3],78%
same,Population Pyknosed Nuclei (%),[3],28%
same,Population Tubulin-Different-Phenotype (%),[3],79%
same,Total Cell Count,[3],260
same,Population Fragmented Nuclei (%),[4],4%
same,Population Healthy Nuclei (%),[4],80%
same,Population Hoechst High Intensity Objects (%),[4],18%
same,Population Membrane Permeable-Phenotype (%),[4],2%
same,Population Mitochondria Different-Phenotype (%),[4],88%
same,Population Normal (%),[4],81%
same,Population Pyknosed Nuclei (%),[4],15%
same,Population Tubulin-Different-Phenotype (%),[4],72%
same,Total Cell Count,[4],350
same,Population Apoptotic (%),[5],42%
same,Population Fragmented Nuclei (%),[5],9%
same,Population Healthy Nuclei (%),[5],77%
same,Population Hoechst High Intensity Objects (%),[5],6%
same,Population Membrane Permeable-Phenotype (%),[5],0%
same,Population Mitochondria Different-Phenotype (%),[5],42%
same,Population Mitotic Cells (%),[5],57%
same,Population Normal (%),[5],93%
same,Population Pyknosed Nuclei (%),[5],13%
same,Population Tubulin-Different-Phenotype (%),[5],33%
same,Total Cell Count,[5],527
same,Population Apoptotic (%),[6],60%
same,Population Fragmented Nuclei (%),[6],7%
same,Population Healthy Nuclei (%),[6],79%
same,Population Hoechst High Intensity Objects (%),[6],12%
same,Population Mitochondria Different-Phenotype (%),[6],64%
same,Population Mitotic Cells (%),[6],39%
same,Population Normal (%),[6],87%
same,Population Pyknosed Nuclei (%),[6],12%
same,Population Tubulin-Different-Phenotype (%),[6],30%
same,Total Cell Count,[6],363
same,Population Apoptotic (%),[7],58%
same,Population Fragmented Nuclei (%),[7],8%
same,Population Healthy Nuclei (%),[7],70%
same,Population Hoechst High Intensity Objects (%),[7],18%
same,Population Membrane Permeable-Phenotype (%),[7],0%
same,Population Mitochondria Different-Phenotype (%),[7],94%
same,Population Mitotic Cells (%),[7],41%
same,Population Normal (%),[7],81%
same,Population Pyknosed Nuclei (%),[7],20%
same,Population Tubulin-Different-Phenotype (%),[7],78%
same,Total Cell Count,[7],312
same,Population Apoptotic (%),[8],65%
same,Population Fragmented Nuclei (%),[8],6%
same,Population Healthy Nuclei (%),[8],78%
same,Population Hoechst High Intensity Objects (%),[8],21%
same,Population Mitochondria Different-Phenotype (%),[8],92%
same,Population Mitotic Cells (%),[8],34%
same,Population Normal (%),[8],78%
same,Population Pyknosed Nuclei (%),[8],15%
same,Population Tubulin-Different-Phenotype (%),[8],74%
same,Total Cell Count,[8],411
same,Population Apoptotic (%),[9],24%
same,Population Fragmented Nuclei (%),[9],9%
same,Population Healthy Nuclei (%),[9],79%
same,Population Hoechst High Intensity Objects (%),[9],5%
same,Population Membrane Permeable-Phenotype (%),[9],0%
same,Population Mitochondria Different-Phenotype (%),[9],37%
same,Population Mitotic Cells (%),[9],75%
same,Population Normal (%),[9],94%
same,Population Pyknosed Nuclei (%),[9],10%
same,Population Tubulin-Different-Phenotype (%),[9],28%
same,Total Cell Count,[9],816
same,Population Apoptotic (%),[10],64%
same,Population Healthy Nuclei (%),[10],80%
same,Population Hoechst High Intensity Objects (%),[10],7%
same,Population Mitochondria Different-Phenotype (%),[10],48%
same,Population Mitotic Cells (%),[10],36%
same,Population Normal (%),[10],92%
same,Population Tubulin-Different-Phenotype (%),[10],22%
same,Total Cell Count,[10],520
same,Population Apoptotic (%),[11],76%
same,Population Fragmented Nuclei (%),[11],13%
same,Population Healthy Nuclei (%),[11],68%
same,Population Hoechst High Intensity Objects (%),[11],18%
same,Population Membrane Permeable-Phenotype (%),[11],0%
same,Population Mitochondria Different-Phenotype (%),[11],89%
same,Population Mitotic Cells (%),[11],23%
same,Population Normal (%),[11],81%
same,Population Pyknosed Nuclei (%),[11],17%
same,Population Tubulin-Different-Phenotype (%),[11],81%
same,Total Cell Count,[11],386
same,Population Healthy Nuclei (%),[12],75%
same,Population Hoechst High Intensity Objects (%),[12],23%
same,Population Mitochondria Different-Phenotype (%),[12],87%
same,Population Normal (%),[12],76%
same,Population Pyknosed Nuclei (%),[12],10%
same,Population Tubulin-Different-Phenotype (%),[12],74%
same,Total Cell Count,[12],467
